Reference: PubChem BioAssay
Activity calls are given as the source filed them.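 Rule for the calls, unless noted: active = inhibition at or above 50% relative to wild type and mutant plate controls; inactive = inhibition below 50%.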

Key:
[1] = inhibitors of TNFa-induced NFkB p65 translocation, primary screen, imaging, HUVEC, MLSMR starter and 10KST1 sets (AID 438;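 active = inhibition above 20% together with a positive visual image hit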;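 note: compound added about 3h40 before a 20 min TNFalpha stimulation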;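 for inhibition: signal is the nuclear over cytoplasmic p65 intensity ratio per well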); conditions: HUVEC TNFa-induced p65 nuclear translocation; cell count: measured here: nuclei count (cytotoxicity indicator), at 2.08 µM; inhibition: at 2 µM, stronger effect = higher value, 0% TNFa-plus-vehicle, 100% no-TNFa wells
[2] = inhibitors of E-selectin induction by TNFa, primary screen, imaging, HUVEC, immunofluorescence, MLSMR starter and 10KST1 sets (AID 487;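 active = visually confirmed hit in the image check and inhibition above 20%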;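 for inhibition: signal is fraction of cell area covered by stained E-selectin grains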;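 for nuclei count: 100% = median nuclei count of all wells on the same plate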); conditions: HUVEC TNFalpha-induced E-selectin immunofluorescence imaging, at 2 µM; inhibition: stronger effect = higher value; nuclei count: measured here: cell number, toxicity
[3] = DUSP6 inhibitors restoring Erk phosphorylation by chemical complementation, primary imaging in DUSP6-transfected HeLa (AID 609;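 active = compounds giving at least 50% inhibition in the cell-based MKP-3 phosphatase rescue imaging test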;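 for inhibition: phospho-Erk level distribution per well compared with pooled transfected vehicle control wells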); conditions: HeLa MKP-3 transfected, phospho-Erk imaging KS statistic, at 10 µM, cells stimulated with TPA for 15 min
[4] = target: Dual specificity protein phosphatase 6 (Homo sapiens) (UniProt Q16828); experiment: as above; conditions: HeLa MKP-3 transfected, phospho-Erk imaging KS statistic; at 10 µM; stronger effect = higher value; cells stimulated with TPA for 15 min
Sequence of Dual specificity protein phosphatase 6 (Homo sapiens) (Q16828 whole entry, looked up): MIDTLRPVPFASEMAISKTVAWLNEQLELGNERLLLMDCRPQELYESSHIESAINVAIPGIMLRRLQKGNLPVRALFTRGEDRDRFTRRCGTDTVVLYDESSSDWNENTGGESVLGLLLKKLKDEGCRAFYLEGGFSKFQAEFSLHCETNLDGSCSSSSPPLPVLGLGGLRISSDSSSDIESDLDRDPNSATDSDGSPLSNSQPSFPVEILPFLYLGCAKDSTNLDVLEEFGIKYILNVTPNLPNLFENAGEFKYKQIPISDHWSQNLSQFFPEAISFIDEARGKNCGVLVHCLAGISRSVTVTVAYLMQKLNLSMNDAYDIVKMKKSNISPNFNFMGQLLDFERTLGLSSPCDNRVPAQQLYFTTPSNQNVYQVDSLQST

[5] = target: Voltage-gated potassium channel subunit beta-2 (Rattus norvegicus) (UniProt P62483); experiment: KvBeta enzyme negative modulators, primary screen, biochemical, NADPH fluorescence (AID 622;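 active = fluorescence slope higher than the sample average by over 3 SD, cut at about -0.22 in these data, passing the limit was not always enough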;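 note: slope of raw intensity against log time taken from 70 to 1610 s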); conditions: recombinant KvBeta, 4-cyanobenzaldehyde reduction, at 10 µM, stronger effect = higher value
Sequence of Voltage-gated potassium channel subunit beta-2 (Rattus norvegicus) (P62483 whole entry, looked up): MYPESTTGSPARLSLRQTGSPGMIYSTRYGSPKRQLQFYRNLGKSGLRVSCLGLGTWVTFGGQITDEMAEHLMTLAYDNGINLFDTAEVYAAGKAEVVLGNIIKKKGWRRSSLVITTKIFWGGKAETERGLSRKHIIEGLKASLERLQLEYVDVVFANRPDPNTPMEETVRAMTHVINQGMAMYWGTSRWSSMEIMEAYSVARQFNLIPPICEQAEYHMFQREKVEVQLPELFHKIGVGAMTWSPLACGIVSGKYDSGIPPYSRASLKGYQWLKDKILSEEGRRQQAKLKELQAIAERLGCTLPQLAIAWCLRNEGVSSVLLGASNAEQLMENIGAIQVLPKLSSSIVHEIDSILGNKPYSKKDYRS

[6] = target: Voltage-gated potassium channel subunit beta-2 (Rattus norvegicus) (UniProt P62483); experiment: KvBeta positive modulators, primary screen, biochemical, NADPH fluorescence (AID 623;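 active = NADPH fluorescence slope more negative than the mean of all samples by about 3 SD, 99.7% confidence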;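 note: fluorescence intensity change per second fitted from 20 to 320 s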); conditions: Recombinant KvBeta, NADPH fluorescence decrease slope, 10 min; at 10 µM; stronger effect = lower value
[7] = target: Alpha-2C adrenergic receptor (Homo sapiens) (UniProt P18825); experiment: modulators of alpha2C/GIRK thallium flux, primary screen, cell-based, HEK293 alpha2C/GIRK1/2 (AID 624;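 active = fluorescence slope after compound addition differing from the mean of all screened samples at 99.7% confidence, in either direction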;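 note: slope of fluorescence ratio to pre-addition baseline per second over 15 to 24 s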); conditions: thallium flux BTC fluorescence, at 10 µM, actives lie on both sides
Sequence of Alpha-2C adrenergic receptor (Homo sapiens) (P18825 whole entry, looked up): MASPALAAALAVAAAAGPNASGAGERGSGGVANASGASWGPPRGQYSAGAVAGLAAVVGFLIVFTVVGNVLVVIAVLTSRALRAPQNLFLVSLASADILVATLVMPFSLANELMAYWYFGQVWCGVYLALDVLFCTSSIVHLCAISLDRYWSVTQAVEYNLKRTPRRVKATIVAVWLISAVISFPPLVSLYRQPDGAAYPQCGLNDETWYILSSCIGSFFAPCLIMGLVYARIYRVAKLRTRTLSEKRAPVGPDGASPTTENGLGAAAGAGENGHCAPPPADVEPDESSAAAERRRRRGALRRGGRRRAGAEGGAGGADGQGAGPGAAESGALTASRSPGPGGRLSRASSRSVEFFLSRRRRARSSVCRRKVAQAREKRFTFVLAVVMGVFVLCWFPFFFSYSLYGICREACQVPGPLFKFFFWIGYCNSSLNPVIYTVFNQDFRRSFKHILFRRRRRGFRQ

[8] = inhibitors of larval lipid processing in zebrafish, primary screen, whole organism, PED6 fluorescence, gall bladder and intestine (AID 686;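 active = a full or partial loss of lipid-probe fluorescence in the fish gall bladder, intestine or both, judged by eye; inactive = no fluorescence loss, or compound toxic to the fish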;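 note: larvae 5 to 7 days old with five fish per well; signal comes from phospholipase A2 cleavage of quenched PED6 carried via bile; overnight exposure to compound and PED6 before scoring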); conditions: Zebrafish larvae PED6 lipid processing, fluorescence scoring; screened at 20 µM (by protocol)
Method in brief: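 Doses: 20 µM single dose. Test system: live zebrafish larvae aged 5-7 days, whole organism. Quantity: five larvae per well. Measured by: By-eye fluorescence microscopy. Reagent: ingested quenched lipid PED6 at 100 nM. Read-out: visual per-well fluorescence inhibition score. Times: overnight exposure of larvae to compound plus PED6.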

[9] = inhibitors of Chlamydomonas gravitaxis, primary screen, whole organism, Chlamydomonas reinhardtii, WT vs cilia-less mutant, absorbance, 96-well (AID 463189); conditions: OD600 absorbance, 2 days, at 10 µM, stronger effect = higher value;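 note: 0% = wild type cc124 cells in DMSO and 100% = ciliumless bld1 mutant cells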
[10] = target: Muscarinic acetylcholine receptor M4 (Homo sapiens) (UniProt P08173); experiment: compounds altering M4/GIRK thallium flux, either direction, primary screen, M4 allosteric agonist project, cell-based, HEK293 M4/GIRK, BTC-AM (AID 625;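 active = fluorescence slope after compound addition differing from the mean of all tested samples at 99.7% confidence, mostly higher but some lower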;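 note: thallium influx through GIRK channels coupled to M4 in HEK293 cells with BTC-AM dye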); conditions: at 10 µM, actives lie on both sides
Sequence of Muscarinic acetylcholine receptor M4 (Homo sapiens) (P08173 whole entry, looked up): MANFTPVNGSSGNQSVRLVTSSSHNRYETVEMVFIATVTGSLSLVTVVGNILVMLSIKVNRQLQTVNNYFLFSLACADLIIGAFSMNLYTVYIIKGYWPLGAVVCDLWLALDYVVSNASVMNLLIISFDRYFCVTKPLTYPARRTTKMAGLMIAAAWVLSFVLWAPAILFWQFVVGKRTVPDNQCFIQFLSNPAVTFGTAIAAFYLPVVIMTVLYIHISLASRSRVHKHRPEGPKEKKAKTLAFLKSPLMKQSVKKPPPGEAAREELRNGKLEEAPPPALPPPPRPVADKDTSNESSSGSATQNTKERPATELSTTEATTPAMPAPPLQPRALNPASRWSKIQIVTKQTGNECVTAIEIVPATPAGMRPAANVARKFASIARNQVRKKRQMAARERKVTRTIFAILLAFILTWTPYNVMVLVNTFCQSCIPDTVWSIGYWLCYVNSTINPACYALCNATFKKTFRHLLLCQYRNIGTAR
Method in brief: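 Assay system: HEK293 cells with M4 receptor and GIRK channels / Controls: carbachol and DMSO controls / Schedule: 1 h dye loading, 2 min kinetic read / Technique: kinetic fluorescence with BTC-AM dye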

[11] = measured here: cell density z-score
[12] = measured here: nuclear c-Myc green intensity z-score
[13] = measured here: nuclear pErk red intensity z-score, stronger effect = higher value

Row | SMILES | cell count [1] | inhibition [1] | inhibition [2] | nuclei count [2] [%] | z-score [3, 11] | z-score [3, 12] | z-score [3, 13] | inhibition [4] | fluorescence slope [5] | NADPH fluorescence slope [6] | slope [7] | outcome [8] | inhibition [9] | fluorescence slope [10]
1 | COc1ccccc1N1CCN(CCCCOc2ccc(F)cc2)CC1 | 461 | -6.8% (inactive) | -62.1% (inactive) | 116 | 1.12 | -0.735 | -0.613 | 26.6% (inactive) | -0.52 (inactive) | -3.7e-05 (inactive) | 0.00493 (inactive) | inactive | 9.82% (inactive) | 
2 | COC(=O)c1sccc1NC(=O)c1c(C)cc(=O)oc1C | 553 | 2.4% (inactive) | -142% (inactive) | 138 | 0.942 | 0.338 | -0.793 | -8.76% (inactive) | -0.515 (inactive) | -3.4e-05 (inactive) | 0.00537 (inactive) | inactive | -11.2% (inactive) | 
3 | COc1ccccc1C(=O)N1CCCC1(C#N)c1ccccc1 (stereo unspecified) | 653 | 1.8% (inactive) | -44.9% (inactive) | 121 | -0.569 | -0.677 | -0.674 | -6.48% (inactive) | -0.475 (inactive) | -0.000294 (inactive) | 0.00555 (inactive) | inactive | 13% (inactive) | 
4 | COc1ccc(C2N3CC4(C)CN2CC(C)(C3)C4O)cc1OC (stereo unspecified) | 348 | -20.6% (inactive) | -105% (inactive) | 122 | 0.441 | -1.49 | -0.949 | -5.26% (inactive) | -0.473 (inactive) | -7.1e-05 (inactive) | 0.00557 (inactive) | inactive | 37% (inactive) | 
5 | CCC1SC(N)=NC1=O (stereo unspecified) | 522 | -23.4% (inactive) | -58.7% (inactive) | 182 | -1.82 | 1.35 | 1.78 | -15% (inactive) | -0.405 (inactive) | -7.4e-05 (inactive) | 0.00536 (inactive) | inactive | 13.5% (inactive) | 
6 | CN1CCN(CCC(=O)N2c3ccccc3Sc3ccc(Cl)cc32)CC1 | 450 | -3.2% (inactive) | -122% (inactive) | 176 | 0.831 | 0.747 | -0.386 | 0.671% (inactive) | -0.432 (inactive) | -5.3e-05 (inactive) | 0.00551 (inactive) | inactive | 15.9% (inactive) | 
7 | CN(C)c1nc2sc3c(c2c(=O)n1C)CC(C)(C)OC3 | 651 | -12.1% (inactive) | -452% (inactive) | 185 | -0.36 | 0.198 | 1 | -0.159% (inactive) | -0.514 (inactive) | -4.6e-05 (inactive) | 0.00471 (inactive) | inactive | 157% (active) | 
8 | Cc1cc(C)n(CC(=O)n2nc(C)cc2C)n1 | 519 | -6.2% (inactive) | -24.6% (inactive) | 81.7 | 0.222 | 0.17 | 0.394 | 5.95% (inactive) | -0.492 (inactive) | -2.9e-05 (inactive) | 0.00514 (inactive) | inactive | 15% (inactive) | 
9 | CCN1C(=O)CC(N2CCN(c3ccc(OC)cc3)CC2)C1=O (stereo unspecified) | 489 | -27.6% (inactive) | -368% (inactive) | 154 | 1.11 | -0.53 | -0.692 | 16.1% (inactive) | -0.537 (inactive) | -6.5e-05 (inactive) | 0.00497 (inactive) | inactive | 5.49% (inactive) | 
10 | Cc1cc(=O)oc2cc(OCCSCCN3CCOCC3)ccc12 | 382 | -4.7% (inactive) | -171% (inactive) | 162 | 1.19 | 0.929 | 0.186 | 15.1% (inactive) | -0.358 (inactive) | -6.2e-05 (inactive) | 0.00648 (inactive) | inactive | -5.19% (inactive) | 
11 | COc1cc(C2C(C#N)=C(N)Oc3cc(C)n(CCN4CCOCC4)c(=O)c32)cc(OC)c1OC (stereo unspecified) | 388 | 4% (inactive) | -116% (inactive) | 142 | -0.238 | -0.479 | -0.461 | -4.7% (inactive) | -0.468 (inactive) | -4.4e-05 (inactive) | 0.0078 (inactive) | inactive | -6.44% (inactive) | 
12 | COCCOC(=O)C1=C(C)NC(SCC(=O)NC(C)(C)C)=C(C#N)C1c1ccco1 (stereo unspecified) | 364 | -11.5% (inactive) | -124% (inactive) | 121 | 0.297 | -0.0811 | -0.28 | 7.48% (inactive) | -0.397 (inactive) | -4e-05 (inactive) | 0.00427 (inactive) | inactive; toxic | 27.7% (inactive) | 
13 | Cc1cc(C)c(-n2c(O)c(C=NCCN3CCOCC3)c(=O)[nH]c2=O)c(C)c1 | 594 | 6.5% (inactive) | 19% (inactive) | 152 | 0.606 | -1.55 | -1.1 | 14% (inactive) | -0.334 (inactive) | -5e-07 (inactive) | 0.00437 (inactive) | inactive | 0.886% (inactive) | 
14 | COc1ccc(OC)c2c(N)c(C#N)c(C(F)(F)C(F)(F)F)nc12 | 295 | -8.5% (inactive) | 9% (inactive) | 85.5 | 1 | -1.13 | -0.419 | 21% (inactive) | -0.402 (inactive) | -3.3e-05 (inactive) | 0.00519 (inactive) | inactive | -13.9% (inactive) | 
15 | COC(=O)c1ccc(Cn2nnc3c(sc4nc(N5CCOCC5)c5c(c43)CCCC5)c2=O)o1 | 558 | -14.8% (inactive) | -101% (inactive) | 153 | 0.962 | -1.77 | -0.316 | 24.4% (inactive) | -0.275 (inactive) | 2.3e-06 (inactive) | 0.00716 (inactive) | active; weak signal in gallbladder and intestine | -3.46% (inactive) | 
16 | N/C(CCCN1CCCCC1)=N/O | 498 | -6% (inactive) | 28.3% (inactive) | 108 | 1.83 | -0.291 | 0.182 | 17.3% (inactive) | -0.509 (inactive) | -8e-06 (inactive) | 0.00607 (inactive) | inactive | 12.2% (inactive) | 
17 | COc1ccc(C2=Nn3c(nnc3-c3ccccn3)SC2)cc1OC | 593 | -10% (inactive) | 60% (inactive) | 100 | 1.34 | 0.0492 | -0.154 | -16.8% (inactive) | -0.476 (inactive) | -0.000137 (inactive) | 0.00709 (inactive) | inactive | 9.28% (inactive) | 
18 | CC(C)CC(=O)Nc1ccccc1N1CCCC1 | 269 | 3.1% (inactive) | -24.3% (inactive) | 101 | -0.814 | 0.661 | -0.804 | 9.39% (inactive) | -0.396 (inactive) | -1.2e-05 (inactive) | 0.0054 (inactive) | inactive | -8.2% (inactive) | 
19 | COc1ccccc1-n1c(=O)c2c3c(sc2n2c(SC)nnc12)CCC3 | 612 | -29% (inactive) | -100% (inactive) | 169 | -1.08 | -0.0482 | 1.7 | -0.608% (inactive) | -0.367 (inactive) | -5.4e-05 (inactive) | 0.00462 (inactive) | inactive | 16.5% (inactive) | 
20 | CCOC(=O)COc1nc(N(C)C)nc(N(C)C)n1 | 634 | -15% (inactive) | -349% (inactive) | 183 | 0.237 | 0.0213 | 0.713 | 7.48% (inactive) | -0.492 (inactive) | -0.000101 (inactive) | 0.00583 (inactive) | inactive | -0.47% (inactive) | 
21 | CN1CCN(CCCCOc2ccc(F)cc2)CC1 | 488 | -6.3% (inactive) | -39.9% (inactive) | 114 | 1.94 | -1.66 | 1.15 | 7.48% (inactive) | -0.483 (inactive) | -0.00016 (inactive) | 0.00459 (inactive) | inactive | 30.4% (inactive) | 
22 | CCCOc1ccc(/C(O)=C2/C(=O)C(=O)N(CCCn3ccnc3)C2c2cccs2)cc1 (stereo unspecified) | 537 | -14.3% (inactive) | -124% (inactive) | 150 | -0.681 | -0.103 | 0.12 | -18.6% (inactive) | -0.495 (inactive) | -3.4e-05 (inactive) | 0.00501 (inactive) | inactive | 0.323% (inactive) | 
23 | O=C(NC1CCCCC1)Nn1c(-c2ccccc2)nc2ccccc2c1=O | 695 | -7.6% (inactive) | -60.6% (inactive) | 203 | -0.332 | -0.26 | 0.432 | -9.53% (inactive) | -0.473 (inactive) | -0.000129 (inactive) |  | inactive | 2.04% (inactive) | 0.00473 (inactive)
24 | N#Cc1nc(-c2cccs2)oc1NCCN1CCOCC1 | 666 | 6.6% (inactive) | -60.7% (inactive) | 146 | 0.927 | 0.0167 | -0.446 | 10.9% (inactive) | -0.0476 (inactive) | -2.5e-05 (inactive) |  | inactive | 6.5% (inactive) | 0.00626 (inactive)
25 | O=C1C=C(NCCNc2c(F)c(F)c(CO)c(F)c2F)CCC1 | 504 | -12.3% (inactive) | -87.2% (inactive) | 105 | 0.485 | -0.53 | -1.21 | 17.8% (inactive) | -0.396 (inactive) | -1.8e-05 (inactive) |  | inactive | 32.9% (inactive) | 0.00657 (inactive)
26 | COC(=O)CSc1ncnc2c1sc1nc(-c3ccco3)c3c(c12)CC(C)(C)OC3 | 514 | -12.6% (inactive) | -71.6% (inactive) | 130 | -0.117 | 0.288 | -0.223 | 9.91% (inactive) | -0.364 (inactive) | -2e-06 (inactive) |  | inactive | -8.07% (inactive) | 0.00608 (inactive)
27 | CCOC(=O)c1c(C)[nH]c(/C(C)=N/O)c1C | 668 | -10.2% (inactive) | -400% (inactive) | 161 | -0.0773 | -1.42 | -0.664 | 1.12% (inactive) | -0.526 (inactive) | -3.4e-05 (inactive) |  | inactive | 87.2% (active) | 0.00562 (inactive)
